Assay results published in ChEMBL document CHEMBL3576766, “Immunomodulatory and Antileishmanial Activity of Phenylpropanoid Dimers Isolated from Nectandra leucantha” (J Nat Prod, 2015).
Calls of active or inactive are those of the source. The calls are words filed in the database; no cut-off is given here.

Columns and labels:
[1] = Cytotoxicity against BALB/c mouse peritoneal macrophages after 48 hrs by MTT assay; type: cell-based; settings: peritoneal macrophage cell
Outline: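 BALB/c peritoneal macrophages were seeded at 1×10^5 cells/well and exposed to 0.2 to 600 μM compound for 48 h at 37 °C under 5% CO2. Viability was read by MTT cleavage, with formazan extracted in 10% SDS for 18 h at 24 °C and absorbance read at 570 nm.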

Leishmania donovani [2] = assay: Antileishmanial activity against DsRed2 expressing Leishmania donovani promastigote assessed as parasite death after 48 hrs by flow cytometry; type: functional, organism-based
[3] = Induction of NO production in C57BL/6 mouse macrophages after 72 hrs by Griess assay; settings: macrophage
Macrophage = assay: Inhibition of IL6 production in DsRed2-Leishmania donovani promastigote infected in C57BL/6 mouse macrophages after 72 hrs by ELISA; type: functional, cell-based
Outline: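 C57BL/6 bone marrow-derived macrophages (3.5×10^6 cells/well, quadruplicates) were infected with DsRed2-L. donovani promastigotes at 1:10 and treated for 72 h at 37 °C. Supernatant IL-6 was measured by ELISA and reported in pg/mL as mean ± SE.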

Leishmania donovani [4] = assay: Antileishmanial activity against DsRed2 expressing Leishmania donovani amastigotes assessed as parasite death after 72 hrs by flow cytometry
[5] = Selectivity index, ratio of CC50 for BALB/c mouse peritoneal macrophages to IC50 for DsRed2-Leishmania donovani amastigotes; type: functional

| Compound | CC50 [1] [µM] | IC50 (Leishmania donovani [2]) | Activity [3] | inhibition (Macrophage) | IC50 (Leishmania donovani [4]) [µM] | Ratio CC50/IC50 [5] | IC50 (Leishmania donovani [2]; read-out: IC50) [µM] |
| --- | --- | --- | --- | --- | --- | --- | --- |
| C=CCc1ccc(Oc2cc([C@H](O)C=C)cc(OC)c2O)c(OC)c1 | > 292 | Not Active | Non-toxic | Active | 102 | >2.9 |  |
| SODIUM ANTIMONY GLUCONATE | 53.4 |  |  |  |  |  | 307 |
